pIC50: −log10 of the molar value. Active and inactive are the calls of the source. The calls are words filed in the database; no cut-off is given here.
Columns and labels:
[1] = system: HeLa; assay: Induction of apoptosis in human HeLa cells assessed as late apoptotic cells at 0.5 uM incubated for 48 hrs by annexin V-FITC and PI staining based flow cytometry (reference value: 0.870 %); assay type: functional
[2] = system: HCT-116; assay: Antiproliferative activity against human HCT-116 cells assessed as reduction in cell growth at 2 uM incubated for 72 hrs by CCK-8 assay relative to control; assay type: functional
[3] = system: HCT-116; assay: Induction of apoptosis in human HCT-116 cells assessed as viable cells at 1 uM incubated for 48 hrs by annexin V-FITC and PI staining based flow cytometry (reference value: 93.9 %); assay type: functional; conditions: read-out: Activity
[4] = system: NCI-H460; assay: Induction of apoptosis in human NCI-H460 cells assessed as viable cells at 1 uM incubated for 48 hrs by annexin V-FITC and PI staining based flow cytometry (reference value: 90.4 %); assay type: functional; conditions: read-out: Activity
[5] = system: HeLa; assay: Induction of cell cycle arrest in human HeLa cells assessed as reduction in G0/G1 phase at 0.5 to 2 uM incubated for 24 hrs by PI staining based flow cytometry; assay type: functional; conditions: dose 0.5-2 µM
Outline: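 Treatment at 2, 1 and 0.5 μM for 24 h, alongside CS055 and roscovitine, against a DMSO (0.1 %) blank. Cells then stained with propidium iodide and analyzed by flow cytometry.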

[6] = system: HCT-116; assay: Induction of apoptosis in human HCT-116 cells assessed as necrotic cells at 0.5 uM incubated for 48 hrs by annexin V-FITC and PI staining based flow cytometry (reference value: 0.124 %); assay type: functional
[7] = Cmax in ICR mouse at 20 mg/kg, ip measured upto 24 hrs by LC-MS/MS analysis; conditions: in vivo
[8] = system: HepG2; assay: Cytotoxicity against human HepG2 cells assessed as effect on cell morphology at 0.5 to 8 micromol incubated for 48 hrs by microscopic analysis; assay type: functional, cell-based; conditions: dose 0.5-8 µmol
Outline: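 Five cancer cell lines treated with compound or DMSO (0.1 %) for 48 h. Morphology inspected by light microscopy at 10× objective.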

[9] = system: HeLa; assay: Induction of apoptosis in human HeLa cells assessed as apoptosis rate at 2 uM incubated for 48 hrs by annexin V-FITC and PI staining based flow cytometry relative to control; assay type: functional
[10] = system: HCT-116; assay: Induction of apoptosis in human HCT-116 cells assessed as viable cells at 0.5 uM incubated for 48 hrs by annexin V-FITC and PI staining based flow cytometry (reference value: 93.9 %); assay type: functional; conditions: read-out: Activity
[11] = Half life in ICR mouse at 20 mg/kg, ip measured upto 24 hrs by LC-MS/MS analysis; conditions: in vivo
[12] = system: HeLa; assay: Induction of apoptosis in human HeLa cells assessed as early apoptotic cells at 0.5 uM incubated for 48 hrs by annexin V-FITC and PI staining based flow cytometry (reference value: 0.528 %); assay type: functional
[13] = system: HCT-116; assay: Antitumor activity against human HCT-116 cells xenografted in Balb/c mouse assessed as tumor growth inhibition at 25 mg/kg, ip administered for 21 days and measured on day 21 relative to control; assay type: functional; conditions: HCT-116, ip, 504 h, time 21 day, read-out: GI
Outline: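 HCT116 xenografts in BALB/c nude mice. Dosing started when tumours reached 100–300 mm³: intraperitoneal injection once daily for 21 days at 25, 50 or 100 mg/kg, versus blank. Body weight monitored. Tumour growth inhibition computed against blank.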

[14] = system: A-375; assay: Antimigratory activity against human A-375 cells assessed as inhibition of migration at 0.5 uM incubated for 48 hrs by microscopic based wound healing test; assay type: functional, cell-based
Outline: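 Scratch (wound-healing) migration assay in A375 and H460 cells seeded in 12-well plates. Cells exposed to compound, CS055, roscovitine or DMSO blank for 48 h. At least two independent experiments.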

[15] = target: Histone deacetylase 2 (Homo sapiens, UniProt Q92769); assay: Potency index, ratio of IC50 of CS055 to IC50 of compound for inhibition of recombinant human HDAC2 using FLUOR-DE-LYS-Green as substrate incubated for 10 mins followed by substrate addition and measured after 30 mins by fluorescence based assay
[16] = system: HepG2; assay: Antiproliferative activity against human HepG2 cells assessed as reduction in cell growth at 2 uM incubated for 72 hrs by CCK-8 assay relative to control; assay type: functional
[17] = system: NCI-H460; assay: Induction of apoptosis in human NCI-H460 cells assessed as necrotic cells incubated for 48 hrs by annexin V-FITC and PI staining based flow cytometry; assay type: functional, cell-based; conditions: dose 0.5-2 µM
[18] = system: HCT-116; assay: Induction of apoptosis in human HCT-116 cells assessed as viable cells at 2 uM incubated for 48 hrs by annexin V-FITC and PI staining based flow cytometry (reference value: 93.9 %); assay type: functional; conditions: read-out: Activity
[19] = system: HepG2; assay: Antiproliferative activity against human HepG2 cells assessed as reduction in cell growth at 8 uM incubated for 72 hrs by CCK-8 assay relative to control; assay type: functional
[20] = system: HeLa; assay: Induction of apoptosis in human HeLa cells assessed as early apoptotic cells at 2 uM incubated for 48 hrs by annexin V-FITC and PI staining based flow cytometry (reference value: 0.528 %); assay type: functional
[21] = system: A-375; assay: Induction of apoptosis in human A-375 cells assessed as late apoptotic cells at 0.5 uM incubated for 48 hrs by annexin V-FITC and PI staining based flow cytometry (reference value: 2.24 %); assay type: functional
[22] = target: Histone deacetylase 1 (Homo sapiens, UniProt Q13547); assay: Inhibition of recombinant human HDAC1 using SIRT1 as substrate incubated for 10 mins followed by substrate addition and measured after 30 mins by fluorescence based assay
Outline: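 IC50 values reported as means of at least two separate determinations, expressed as mean ±SD.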

[23] = system: A-375; assay: Induction of apoptosis in human A-375 cells assessed as viable cells at 2 uM incubated for 48 hrs by annexin V-FITC and PI staining based flow cytometry (reference value: 96.3 %); assay type: functional; conditions: read-out: Activity
[24] = Intraperitoneal bioavailability in ICR mouse at 20 mg/kg measured upto 24 hrs by LC-MS/MS analysis; conditions: in vivo, ip
[25] = system: HCT-116; assay: Induction of apoptosis in human HCT-116 cells assessed as late apoptotic cells at 2 uM incubated for 48 hrs by annexin V-FITC and PI staining based flow cytometry (reference value: 1.88 %); assay type: functional
[26] = MRT (0 to t) in ICR mouse at 20 mg/kg, ip measured upto 24 hrs by LC-MS/MS analysis; conditions: in vivo
[27] = system: HeLa; assay: Induction of apoptosis in human HeLa cells assessed as early apoptotic cells at 1 uM incubated for 48 hrs by annexin V-FITC and PI staining based flow cytometry (reference value: 0.528 %); assay type: functional
[28] = system: HCT-116; assay: Antiproliferative activity against human HCT-116 cells assessed as reduction in cell growth incubated for 72 hrs by CCK-8 assay; assay type: functional, cell-based; conditions: HCT-116, 72 h
Outline: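 IC50 by CCK-8 assay across five solid-tumour lines (HCT116, HepG2, H460, HeLa, A375). Run only for compounds chosen after the single-concentration screen, with CS055 and roscovitine as references.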

[29] = system: A-375; assay: Induction of apoptosis in human A-375 cells assessed as early apoptotic cells at 2 uM incubated for 48 hrs by annexin V-FITC and PI staining based flow cytometry (reference value: 1.34 %); assay type: functional

Sequence of Histone deacetylase 1 (Q13547 whole entry): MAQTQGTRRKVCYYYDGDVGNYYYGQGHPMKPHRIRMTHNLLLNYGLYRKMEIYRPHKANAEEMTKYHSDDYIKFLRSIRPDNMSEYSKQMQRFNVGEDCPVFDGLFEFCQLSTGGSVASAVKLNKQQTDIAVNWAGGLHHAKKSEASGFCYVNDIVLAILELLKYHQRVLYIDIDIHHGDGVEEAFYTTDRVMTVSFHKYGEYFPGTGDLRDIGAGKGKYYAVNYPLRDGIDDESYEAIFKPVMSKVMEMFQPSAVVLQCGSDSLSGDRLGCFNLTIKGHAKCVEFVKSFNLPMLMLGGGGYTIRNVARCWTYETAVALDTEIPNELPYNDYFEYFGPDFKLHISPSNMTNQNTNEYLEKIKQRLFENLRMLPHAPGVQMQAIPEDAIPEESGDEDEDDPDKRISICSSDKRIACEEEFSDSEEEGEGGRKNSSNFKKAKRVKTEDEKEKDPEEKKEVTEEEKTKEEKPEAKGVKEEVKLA
Sequence of Histone deacetylase 2 (Q92769 whole entry): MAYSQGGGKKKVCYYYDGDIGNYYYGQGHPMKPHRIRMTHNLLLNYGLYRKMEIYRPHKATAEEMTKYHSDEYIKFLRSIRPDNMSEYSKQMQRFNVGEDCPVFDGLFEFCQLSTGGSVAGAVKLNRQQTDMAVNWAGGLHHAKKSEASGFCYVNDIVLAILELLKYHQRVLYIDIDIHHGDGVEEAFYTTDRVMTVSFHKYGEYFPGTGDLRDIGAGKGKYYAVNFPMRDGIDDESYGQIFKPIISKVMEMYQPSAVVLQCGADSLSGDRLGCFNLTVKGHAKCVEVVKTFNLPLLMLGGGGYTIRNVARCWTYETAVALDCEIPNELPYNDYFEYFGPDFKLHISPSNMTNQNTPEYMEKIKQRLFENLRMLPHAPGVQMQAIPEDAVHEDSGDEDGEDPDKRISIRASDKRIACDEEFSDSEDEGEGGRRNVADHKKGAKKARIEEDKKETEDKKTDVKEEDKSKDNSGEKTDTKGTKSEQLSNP

Structure (SMILES): Cc1ccc(Nc2nc(Cl)nc3c2ncn3Cc2ccc(C(=O)Nc3ccccc3N)cc2)cc1
- Activity [1]: 5.47%
- inhibition at 2 µM [2]: 76.3%
- viability at 1 µM [3]: 13.3%
- viability at 1 µM [4]: 63.1%
- Activity [5]: Active
- Activity [6]: 1.37%
- Cmax [7]: 1360 ng/mL
- Activity [8]: Active
- Activity [9]: 22.36%
- viability at 0.5 µM [10]: 21.3%
- half-life [11]: 2.84 h
- Activity [12]: 4.36%
- inhibition in vivo at 25 mg/kg [13]: 28%
- inhibition [14]: Active
- Ratio IC50 [15]: 2
- inhibition at 2 µM [16]: 76.2%
- Activity [17]: Dose-dependent effect
- viability at 2 µM [18]: 9.72%
- inhibition at 8 µM [19]: 82%
- Activity [20]: 8.26%
- Activity [21]: 72.2%
- pIC50 [22]: 7.15
- viability at 2 µM [23]: 7.6%
- bioavailability [24]: 50.8%
- Activity [25]: 13.4%
- MRT last at 24 h [26]: 4.54 h
- Activity [27]: 5.85%
- pIC50 [28]: 6.24
- Activity [29]: 7.19%

Reference: ChEMBL document CHEMBL4765302, “Design, synthesis and biological evaluation of novel histone deacetylase1/2 (HDAC1/2) and cyclin-dependent Kinase2 (CDK2) dual inhibitors against malignant cancer” (Eur J Med Chem, 2020)
